Reference: ChEMBL document CHEMBL4477235, “Evolution of a Novel, Orally Bioavailable Series of PI3Kδ Inhibitors from an Inhaled Lead for the Treatment of Respiratory Disease” (J Med Chem, 2016)
Calls of active or inactive are those of the source. The rule behind the calls is not given here.

What was measured:
Homo sapiens [1] = species on record: Homo sapiens; assay: Selectivity ratio of IC50 for PI3Kgamma (unknown origin) to IC50 for PI3Kdelta (unknown origin)
Outline: (§1)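 Ratio of each isoform's HTRF IC50 to the PI3Kδ HTRF IC50. Enzymes were preincubated 15 min with 4-fold compound dilutions in HEPES pH 7.0, MgCl2, DTT buffer. […] PIP2 was 5 µM for δ and 8 µM for α/β/γ. 60 min reaction, then EDTA quench with GRP-1 PH domain/APC/Eu detection. Four-parameter fit.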

[2] = Drug uptake in blood of Brown Norway rat acute OVA model of TH2-driven lung inflammation at 3 mg/kg, po pretreated for 30 mins followed by OVA challenge measured 1 hr post dose; type: ADME, organism-based; conditions: read-out: Drug uptake
Outline: (§2)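 Sensitized Brown Norway rats given oral compound 30 min before intratracheal OVA challenge. Blood concentration taken 1 h after dosing, i.e. 30 min after challenge.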

[3] = target: Tyrosine-protein kinase ITK/TSK (Homo sapiens, UniProt Q08881); assay: Inhibition of ITK (unknown origin)
Chain of Tyrosine-protein kinase ITK/TSK (Q08881 whole entry): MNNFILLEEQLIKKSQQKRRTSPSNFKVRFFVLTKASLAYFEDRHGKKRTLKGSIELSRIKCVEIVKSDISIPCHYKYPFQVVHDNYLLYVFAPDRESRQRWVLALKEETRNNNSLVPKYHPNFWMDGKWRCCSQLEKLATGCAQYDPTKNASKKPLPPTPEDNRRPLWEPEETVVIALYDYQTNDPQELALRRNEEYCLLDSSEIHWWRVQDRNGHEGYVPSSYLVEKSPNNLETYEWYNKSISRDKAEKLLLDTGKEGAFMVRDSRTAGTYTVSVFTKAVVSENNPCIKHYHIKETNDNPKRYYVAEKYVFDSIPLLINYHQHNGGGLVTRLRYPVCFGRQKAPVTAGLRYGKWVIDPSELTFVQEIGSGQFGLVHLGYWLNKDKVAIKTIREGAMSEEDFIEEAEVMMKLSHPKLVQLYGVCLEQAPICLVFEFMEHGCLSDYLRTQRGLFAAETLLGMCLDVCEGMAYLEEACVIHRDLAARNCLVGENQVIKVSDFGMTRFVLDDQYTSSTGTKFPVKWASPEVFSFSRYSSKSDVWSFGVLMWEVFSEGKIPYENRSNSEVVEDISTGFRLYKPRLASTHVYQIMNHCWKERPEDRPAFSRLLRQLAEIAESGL

[4] = Oral bioavailability in Sprague-Dawley rat at 3 mg/kg measured up to 7 hrs by LC-MS/MS analysis; type: ADME, organism-based; conditions: in vivo, 7 h
Outline: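 Male Sprague Dawley rats, n = 2 per route, were dosed discretely at 3 mg/kg orally or 1 mg/kg intravenously. The dosing solution was DMSO/PEG200/water (5:45:50 v/v/v). Serial tail-vein blood samples were taken over 0–7 h, and parent compound was quantified by LC–MS/MS. Parameters were estimated by noncompartmental analysis.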

Homo sapiens [5] = species on record: Homo sapiens; assay: Selectivity ratio of IC50 for PI3Kbeta (unknown origin) to IC50 for PI3Kdelta (unknown origin); outline: as §1
[6] = Fraction unbound in Brown Norway rat acute OVA model of TH2-driven lung inflammation at 3 mg/kg, po pretreated for 30 mins followed by OVA challenge measured 1 hr post dose by HPLC analysis; type: ADME, organism-based; conditions: in vivo
Outline: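 Unbound concentration at 1 h post-dose estimated by an internal algorithm from binding to HPLC columns coated with HSA and α-glycoprotein.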

Choline kinase alpha = Choline kinase alpha (Homo sapiens, UniProt P35790); assay: Inhibition of choline kinase alpha (unknown origin)
Chain of Choline kinase alpha (P35790 whole entry): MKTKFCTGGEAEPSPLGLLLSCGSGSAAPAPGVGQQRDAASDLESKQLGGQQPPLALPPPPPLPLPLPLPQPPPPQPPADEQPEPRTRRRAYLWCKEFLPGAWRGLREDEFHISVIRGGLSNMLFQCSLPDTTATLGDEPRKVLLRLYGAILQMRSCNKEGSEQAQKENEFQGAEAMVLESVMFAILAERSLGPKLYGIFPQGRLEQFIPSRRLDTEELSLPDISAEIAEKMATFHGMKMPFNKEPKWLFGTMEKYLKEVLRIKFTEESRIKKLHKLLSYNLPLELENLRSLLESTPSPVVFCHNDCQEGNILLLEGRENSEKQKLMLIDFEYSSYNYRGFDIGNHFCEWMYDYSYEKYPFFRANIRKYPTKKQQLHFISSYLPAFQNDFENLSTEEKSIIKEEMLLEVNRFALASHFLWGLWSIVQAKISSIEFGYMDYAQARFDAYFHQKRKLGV

Rattus norvegicus = assay: Anti-inflammatory activity in Brown Norway rat acute OVA model of TH2-driven lung inflammation assessed as protection against eosinophil recruitment in bronchoalveolar lavage fluid at 3 mg/kg, po pretreated for 30 mins followed by OVA challenge by DAPI staining based flow cytometry; type: functional, organism-based
Outline: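 Male Brown Norway rats (250–300 g) sensitized i.p. with 10 μg OVA plus 20 mg Al(OH)₃ on days 1 and 7. Oral compound given 30 min before intratracheal OVA challenge on day 21 or 28, under isoflurane. BAL taken 48 h post-challenge. Leucocytes counted by flow cytometry, gated on FSC/SSC, with DAPI+ dead cells excluded.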

[7] = Half life in Brown Norway rat acute OVA model of TH2-driven lung inflammation at 3 mg/kg, po pretreated for 30 mins followed by OVA challenge; type: ADME, organism-based; conditions: in vivo
[8] = Clearance in rat liver microsomes at 0.5 uM measured up to 30 mins by LC-MS/MS analysis; type: ADME, Microsome; conditions: 0.5 h
Outline: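 Rat liver microsomes (0.5 mg protein/mL) prewarmed 10 min at 37 °C, started with NADPH regeneration system. Final compound 0.5 μM. Sampled at 0, 3, 6, 12 and 30 min into acetonitrile with internal standard. Peak area ratios by LC–MS/MS fitted to log-linear decline. Clearance scaled by protein concentration, incubation volume and 52.5 mg microsomal protein/g liver.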

[9] = target: Choline/ethanolamine kinase (Homo sapiens, UniProt Q9Y259); assay: Inhibition of CHKB (unknown origin)
Chain of Choline/ethanolamine kinase (Q9Y259 whole entry): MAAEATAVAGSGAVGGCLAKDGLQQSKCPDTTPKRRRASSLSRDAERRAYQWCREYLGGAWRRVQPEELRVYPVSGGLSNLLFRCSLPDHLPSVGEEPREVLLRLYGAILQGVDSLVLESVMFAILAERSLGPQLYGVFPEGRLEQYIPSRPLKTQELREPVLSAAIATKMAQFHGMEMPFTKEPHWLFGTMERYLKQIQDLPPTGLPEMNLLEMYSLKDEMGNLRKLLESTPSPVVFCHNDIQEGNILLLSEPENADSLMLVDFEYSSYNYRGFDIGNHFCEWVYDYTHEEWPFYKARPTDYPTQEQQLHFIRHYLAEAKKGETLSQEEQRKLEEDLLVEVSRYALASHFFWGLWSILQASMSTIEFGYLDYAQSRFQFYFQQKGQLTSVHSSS

[10] = target: Inhibitor of nuclear factor kappa-B kinase subunit alpha (Homo sapiens, UniProt O15111); assay: Inhibition of IKK1 (unknown origin)
Chain of Inhibitor of nuclear factor kappa-B kinase subunit alpha (O15111 whole entry): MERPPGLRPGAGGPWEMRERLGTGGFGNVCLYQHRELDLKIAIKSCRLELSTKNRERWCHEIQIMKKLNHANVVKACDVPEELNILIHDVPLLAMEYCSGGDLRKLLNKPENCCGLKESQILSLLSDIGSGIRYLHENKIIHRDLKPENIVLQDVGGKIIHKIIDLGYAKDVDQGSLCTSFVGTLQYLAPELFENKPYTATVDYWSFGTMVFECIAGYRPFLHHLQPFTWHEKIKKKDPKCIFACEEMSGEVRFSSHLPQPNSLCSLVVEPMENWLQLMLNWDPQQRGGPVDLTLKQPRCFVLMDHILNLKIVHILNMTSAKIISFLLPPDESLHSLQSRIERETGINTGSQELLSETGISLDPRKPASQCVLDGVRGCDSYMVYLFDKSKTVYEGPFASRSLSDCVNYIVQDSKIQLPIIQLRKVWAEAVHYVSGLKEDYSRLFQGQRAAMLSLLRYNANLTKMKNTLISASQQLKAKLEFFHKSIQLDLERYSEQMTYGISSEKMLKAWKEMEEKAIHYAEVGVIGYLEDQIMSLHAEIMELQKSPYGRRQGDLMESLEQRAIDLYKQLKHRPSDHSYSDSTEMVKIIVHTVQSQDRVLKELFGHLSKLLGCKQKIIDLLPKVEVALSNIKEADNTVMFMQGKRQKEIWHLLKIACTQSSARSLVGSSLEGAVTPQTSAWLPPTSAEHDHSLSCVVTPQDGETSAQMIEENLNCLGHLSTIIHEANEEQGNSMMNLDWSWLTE

[11] = target: DNA-dependent protein kinase catalytic subunit (Homo sapiens) (UniProt P78527); assay: Inhibition of DNA-PK (unknown origin)
[12] = target: Serine/threonine-protein kinase mTOR (Homo sapiens, UniProt P42345); assay: Inhibition of FRAP1 (unknown origin)
[13] = target: Phosphatidylinositol 5-phosphate 4-kinase type-2 alpha (Homo sapiens, UniProt P48426); assay: Inhibition of PIP4K2A (unknown origin)
Chain of Phosphatidylinositol 5-phosphate 4-kinase type-2 alpha (P48426 whole entry, canonical isoform): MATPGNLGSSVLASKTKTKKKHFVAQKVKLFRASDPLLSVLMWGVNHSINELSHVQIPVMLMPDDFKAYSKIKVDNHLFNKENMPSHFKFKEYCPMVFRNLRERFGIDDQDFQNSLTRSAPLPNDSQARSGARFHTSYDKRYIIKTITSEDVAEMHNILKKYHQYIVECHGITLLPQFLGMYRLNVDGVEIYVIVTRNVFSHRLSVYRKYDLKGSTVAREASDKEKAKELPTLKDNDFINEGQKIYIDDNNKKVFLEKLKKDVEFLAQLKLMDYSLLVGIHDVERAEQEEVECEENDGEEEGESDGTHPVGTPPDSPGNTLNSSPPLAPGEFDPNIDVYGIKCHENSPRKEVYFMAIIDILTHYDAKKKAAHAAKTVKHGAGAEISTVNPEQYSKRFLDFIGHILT

[14] = target: T1, Phosphatidylinositol 4,5-bisphosphate 3-kinase catalytic subunit delta isoform (Homo sapiens, UniProt O00329)
T1 sequence (O00329 whole entry): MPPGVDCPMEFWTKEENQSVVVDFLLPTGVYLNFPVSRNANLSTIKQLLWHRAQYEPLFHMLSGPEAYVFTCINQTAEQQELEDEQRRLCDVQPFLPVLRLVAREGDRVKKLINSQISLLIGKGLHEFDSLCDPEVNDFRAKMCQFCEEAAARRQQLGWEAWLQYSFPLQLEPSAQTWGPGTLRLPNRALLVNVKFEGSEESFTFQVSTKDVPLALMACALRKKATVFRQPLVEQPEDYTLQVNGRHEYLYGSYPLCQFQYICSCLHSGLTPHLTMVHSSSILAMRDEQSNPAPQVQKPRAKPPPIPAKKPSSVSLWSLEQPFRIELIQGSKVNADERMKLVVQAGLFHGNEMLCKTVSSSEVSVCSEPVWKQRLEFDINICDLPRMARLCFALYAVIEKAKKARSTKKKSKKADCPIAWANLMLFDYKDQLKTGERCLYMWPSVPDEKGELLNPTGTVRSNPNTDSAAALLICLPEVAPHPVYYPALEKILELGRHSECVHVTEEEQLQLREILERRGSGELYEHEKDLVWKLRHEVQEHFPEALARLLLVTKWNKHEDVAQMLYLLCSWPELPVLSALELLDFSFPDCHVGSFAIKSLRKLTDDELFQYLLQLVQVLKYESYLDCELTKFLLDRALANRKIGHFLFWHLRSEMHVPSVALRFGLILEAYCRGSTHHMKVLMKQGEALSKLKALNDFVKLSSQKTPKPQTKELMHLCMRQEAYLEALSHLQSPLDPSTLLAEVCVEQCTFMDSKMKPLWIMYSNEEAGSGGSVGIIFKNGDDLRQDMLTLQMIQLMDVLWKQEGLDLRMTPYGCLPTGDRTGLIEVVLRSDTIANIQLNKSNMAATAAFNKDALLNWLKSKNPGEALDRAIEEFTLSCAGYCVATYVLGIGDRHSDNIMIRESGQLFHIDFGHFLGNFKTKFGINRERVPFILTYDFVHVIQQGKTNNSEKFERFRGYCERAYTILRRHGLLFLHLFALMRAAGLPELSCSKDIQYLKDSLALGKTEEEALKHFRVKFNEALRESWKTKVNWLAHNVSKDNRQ

[15] = Drug uptake in blood of Brown Norway rat acute OVA model of TH2-driven lung inflammation at 9 mg/kg, po pretreated for 30 mins followed by OVA challenge measured 1 hr post dose; type: ADME, organism-based; conditions: read-out: Drug uptake; outline: as §2
Homo sapiens [16] = species on record: Homo sapiens; assay: Selectivity ratio of IC50 for PI3Kalpha (unknown origin) to IC50 for PI3Kdelta (unknown origin); outline: as §1

## COc1ncc(-c2cc3c(c(NC(=O)CN4CCOCC4)c2)COC3)cc1NS(C)(=O)=O
Homo sapiens [1]
  Ratio IC50: 50
[2]
  concentration at 1 h: 0.19 µM
[3]
  IC50: > 10 µM
[4]
  F: 54%
Homo sapiens [5]
  Ratio IC50: 63
[6]
  Drug uptake(free): 0.032 µM
Choline kinase alpha
  IC50: > 10 µM
Rattus norvegicus
  Activity: Active
[7]
  half-life: 10.6 h
[8]
  CLH: < 0.5 mL/min/g
[9]
  IC50: > 10 µM
[10]
  IC50: > 10 µM
[11]
  pIC50(app): 5.6
[12]
  IC50: > 10 µM
[13]
  IC50: > 10 µM
[14]
  IC50: 0.158 µM
[15]
  concentration at 1 h: 1.27 µM
Homo sapiens [16]
  Ratio IC50: 25
